Compound activity deposited in PubChem BioAssay by Johns Hopkins Ion Channel Center.
Only some compounds are listed: those with a hit (about 3.5% of all), similar ones and a draw of the others.
MrgX1 agonist = agonists of human MrgX1 receptor, primary screen, HEK293 cells, Fluo-4 calcium flux; AID 588627, 2011; 310,000 compounds, 0.44% hits; B-score at 10 µM; Fluo-4 calcium fluorescence, agonist mode; active compounds read high; Mas-related G-protein coupled receptor member X1 (Homo sapiens), Q96LB2;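 active = calcium response B-score plate-corrected fluorescence ratio at least 3 library SD, with starting fluorescence B-score inside 5 SD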
Target sequence (Q96LB2 whole entry, looked up): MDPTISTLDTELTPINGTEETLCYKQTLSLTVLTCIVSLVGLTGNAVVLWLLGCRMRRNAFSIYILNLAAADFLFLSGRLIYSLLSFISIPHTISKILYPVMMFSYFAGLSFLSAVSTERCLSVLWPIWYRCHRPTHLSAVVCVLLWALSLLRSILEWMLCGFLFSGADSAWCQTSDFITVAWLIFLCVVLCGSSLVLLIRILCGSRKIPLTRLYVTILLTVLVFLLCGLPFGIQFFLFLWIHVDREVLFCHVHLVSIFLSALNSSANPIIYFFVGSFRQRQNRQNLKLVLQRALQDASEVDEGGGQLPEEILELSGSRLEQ
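Test system: HEK293 cells stably expressing human MrgX1 receptor; amount: 15,000 cells per well; doses: compound delivered in addition one of three; times: overnight plating before 1 h dye loading; detection: Fluo-4 NW calcium-flux fluorescence, kinetic read; read-out basis: B-scored fluorescence response ratio; controls: positive and negative controls per plate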
MrgX1 antag = antagonists of human MrgX1 receptor, primary screen, HEK293 cells, Fluo-4 calcium flux; Mas-related G-protein coupled receptor member X1 (Homo sapiens), Q96LB2; BAM8-22 antagonism; active compounds read low; B-score at 10 µM; 310,000 compounds, 1.3% hits; AID 588676, 2011;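 active = calcium-response B-score plate-corrected more than 3 library SD below zero, starting fluorescence within 5 deviations, no agonist response on first addition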;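 note: peak minus trough fluorescence over baseline after final BAM8-22 challenge near maximal dose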
RGS4 block = RGS4 inhibitors, primary screen, cell-based, HEK293 M3R inducible RGS4, calcium flux; AID 463165, 2010; B-score at 10 µM; Fluo-4 calcium flux; active compounds read high; triggered by carbachol at its EC20; 310,000 compounds, 0.45% hits;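 active = B-score, a plate-corrected calcium signal, over three deviations above library mean, with baseline fluorescence within five deviations of library mean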;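 note: RGS4 expression induced by doxycycline in cells with stable M3 receptor; B-score is computed from the integrated fluorescence ratio over baseline after carbachol; higher B-score means a larger calcium signal and so more RGS4 inhibition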
Target sequence (P49798 whole entry, looked up): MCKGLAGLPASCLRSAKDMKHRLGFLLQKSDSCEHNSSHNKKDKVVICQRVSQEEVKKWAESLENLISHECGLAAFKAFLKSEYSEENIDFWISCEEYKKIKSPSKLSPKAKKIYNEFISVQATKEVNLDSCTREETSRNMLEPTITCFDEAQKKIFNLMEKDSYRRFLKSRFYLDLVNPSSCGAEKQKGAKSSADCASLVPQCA
MrgX1 PAM = positive allosteric modulators of MrgX1, primary screen, HEK293 cells, Fluo-4 calcium flux. 310,000 compounds, 0.63% hits. B-score at 10 µM. AID 588675, 2011. Mas-related G-protein coupled receptor member X1 (Homo sapiens), Q96LB2. FDSS; active compounds read high;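 active = plate-corrected calcium response at least 3 library SD above typical, normal starting fluorescence, not activating the receptor alone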;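 note: compound read alongside a low EC10 to EC30 dose of BAM8-22 agonist; peak minus trough fluorescence over baseline measured at the second addition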
RGS4 pot = RGS4 potentiators or activators, primary screen, cell-based, HEK293 M3R inducible RGS4, calcium flux; B-score at 10 µM; 310,000 compounds, 0.92% hits; carbachol calcium flux Fluo4; active compounds read low;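 active = B-score of the integrated calcium signal more than 4 SD below the library mean, with starting fluorescence not abnormally high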;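 note: negative B-score means reduced calcium response which marks RGS4 activation or potentiation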
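test system = M3R-expressing HEK293 line, RGS4 induced by doxycycline | probe or stimulus = carbachol at ECmax as muscarinic agonist stimulus | timing = dye loading 30 min 37 °C, buffer rest 30 min RT | signal = calcium dye Fluo4 fluorescence | evaluation = B score from integrated fluorescence ratio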
MrgX1 antag conf = MrgX1 receptor antagonists, duplicate retest, confirmation, HEK293 cells, Fluo-4 calcium flux; BAM8-22 calcium flux; active compounds read low; AID 602420, 2012; remaining BAM8-22 calcium response % of control (active compounds read low), % at 10 µM; shares compounds with MrgX1 antag; 2,300 compounds, 19% hits;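 active = remaining agonist calcium response no higher than 100% minus 3 SD of agonist-only control wells, with starting fluorescence near control levels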;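 note: agonist BAM8-22 given at a near maximal EC90 to ECmax level; peak minus minimum fluorescence divided by baseline after agonist addition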
HEK293 Ca flux = nonspecific calcium signal in parental HEK293, confirmation, counter-screen for MrgX1 antagonist project, parental HEK293 cells, Fluo-4 calcium flux; Fluo-4 calcium fluorescence, FDSS; 4,000 compounds, 2% hits; AID 624111, 2012; fluorescence ratio F(max-min)/F0 at 10 µM; shares compounds with MrgX1 antag;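 active = duplicate-averaged calcium fluorescence ratio at least three times the standard deviation of buffer wells, a nonspecific response in parental cells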
HEK293 Ca counter = calcium response in parental HEK293 cells, primary screen, counter-screen for MrgX1 allosteric activator project, cell-based, Fluo-4 calcium flux, duplicate | shares compounds with MrgX1 antag | Fluo-4 fluorescence ratio; active compounds read high | fluorescence ratio F(max-min)/F0 at 10 µM | 4,000 compounds, 0.4% hits;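 active = calcium fluorescence ratio, averaged over duplicates, at least 3 SD of the buffer-well ratio, meaning a nonspecific response in receptor-free cells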;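 note: untransfected parental HEK293 lacking MrgX1 used as counterscreen for MrgX1 allosteric activators; fluorescence change taken during the second addition on a kinetic imager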
HEK293 Ca cntr2 = calcium response in parental HEK293 cells, primary screen, counter-screen for MrgX1 agonist project, cell-based, Fluo-4 calcium flux, duplicate, agonist mode; shares compounds with MrgX1 antag; Fluo-4 calcium fluorescence (FDSS); active compounds read high; fluorescence ratio F(max-min)/F0 at 10 µM; 4,000 compounds, 8.7% hits; AID 624115, 2012;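 active = calcium fluorescence ratio at least three times the spread of buffer wells, meaning a non-specific response in parental cells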
* hit, by the source's call.

`CCc1ccc(N2CC(C(=O)N/N=C/c3ccccc3OC)CC2=O)cc1` (stereo not given) gave MrgX1 agonist inactive, MrgX1 antag inactive, RGS4 block inactive, MrgX1 PAM inactive and RGS4 pot inactive.
`Cc1cc(C)cc(N(CC(=O)N2CCc3ccccc32)S(=O)(=O)c2c(C)noc2C)c1` gave MrgX1 agonist inactive, MrgX1 antag -7.3*, RGS4 block inactive, MrgX1 PAM inactive, RGS4 pot inactive, MrgX1 antag conf inactive, HEK293 Ca flux inactive, HEK293 Ca counter inactive and HEK293 Ca cntr2 inactive.
`O=C1Nc2ccccc2N(O)N1c1cc(-c2ccc(Cl)cc2)[nH]n1` gave MrgX1 agonist inactive, MrgX1 antag inactive, RGS4 block inactive, MrgX1 PAM inactive and RGS4 pot inactive.
`CCCc1ccc(OCc2ccc(C(=O)O)o2)c(OC)c1` gave MrgX1 agonist inactive, MrgX1 antag inactive, RGS4 block inactive, MrgX1 PAM inactive and RGS4 pot inactive.
Screening Cc1cc2c(SCC(=O)NC3CCCC3)ncnc2s1 returned MrgX1 agonist inactive, MrgX1 antag inactive, RGS4 block inactive, MrgX1 PAM inactive and RGS4 pot inactive.
For CC1CN(c2ccccc2)c2nc3c(c(=O)[nH]c(=O)n3C)n2C1 (stereo not given) the results were MrgX1 agonist inactive, MrgX1 antag -6.7*, RGS4 block inactive, MrgX1 PAM inactive, RGS4 pot inactive, MrgX1 antag conf inactive, HEK293 Ca flux inactive, HEK293 Ca counter inactive and HEK293 Ca cntr2 inactive.
`O=C(Cn1cnc2ccccc2c1=O)c1cccs1` gave MrgX1 agonist inactive, MrgX1 antag inactive, RGS4 block inactive, MrgX1 PAM inactive and RGS4 pot inactive.
Screening O=C(Nc1ccc2c(c1)OC1(CCCC1)O2)C1CC1 returned MrgX1 agonist inactive, MrgX1 antag -5.9*, RGS4 block inactive, MrgX1 PAM inactive, RGS4 pot inactive, MrgX1 antag conf inactive, HEK293 Ca flux inactive, HEK293 Ca counter inactive and HEK293 Ca cntr2 inactive.
Screening COc1ccc(-c2csc(NC(=O)CSc3n[nH]c(N)n3)n2)cc1 returned MrgX1 agonist inactive, MrgX1 antag inactive, RGS4 block inactive, MrgX1 PAM inactive and RGS4 pot inactive.
For CN1CCN(c2ccc(Cl)cc2NS(=O)(=O)c2ccccc2Cl)CC1 the results were MrgX1 agonist inactive, MrgX1 antag -5.3*, RGS4 block inactive, MrgX1 PAM inactive, RGS4 pot inactive, MrgX1 antag conf 81%*, HEK293 Ca flux inactive, HEK293 Ca counter inactive and HEK293 Ca cntr2 inactive.
`CCOC(=O)N1CCN(c2c(Nc3ccc4c(c3)OCCO4)c(=O)c2=O)CC1` gave MrgX1 agonist inactive, MrgX1 antag -6.8*, RGS4 block inactive, MrgX1 PAM inactive, RGS4 pot inactive, MrgX1 antag conf inactive, HEK293 Ca flux inactive, HEK293 Ca counter inactive and HEK293 Ca cntr2 inactive.
Screening O=C(C1CCCCC1)N1CCN(c2ccnc3cc(Cl)ccc23)CC1 returned MrgX1 agonist inactive, MrgX1 antag -12*, RGS4 block inactive, MrgX1 PAM inactive, RGS4 pot inactive, MrgX1 antag conf inactive, HEK293 Ca flux inactive, HEK293 Ca counter inactive and HEK293 Ca cntr2 inactive.
